# ChEMBL document CHEMBL4368912, “Discovery and Development of N-[4-(1-Cyclobutylpiperidin-4-yloxy)phenyl]-2-(morpholin-4-yl)acetamide Dihydrochloride (SUVN-G3031): A Novel, Potent, Selective, and Orally Active Histamine H3 Receptor Inverse Agonist with Robust Wake-Promoting Activity” (J Med Chem, 2019)
# Assays:
# [1] = molecular target: Histamine H3 receptor (Homo sapiens, UniProt Q9Y5N1); assay: Displacement of [3]-RAMH from recombinant human histamine H3 receptor expressed in CHO-K1 cell membranes after 60 mins by scintillation counting
# Chain of Histamine H3 receptor (Q9Y5N1 whole entry): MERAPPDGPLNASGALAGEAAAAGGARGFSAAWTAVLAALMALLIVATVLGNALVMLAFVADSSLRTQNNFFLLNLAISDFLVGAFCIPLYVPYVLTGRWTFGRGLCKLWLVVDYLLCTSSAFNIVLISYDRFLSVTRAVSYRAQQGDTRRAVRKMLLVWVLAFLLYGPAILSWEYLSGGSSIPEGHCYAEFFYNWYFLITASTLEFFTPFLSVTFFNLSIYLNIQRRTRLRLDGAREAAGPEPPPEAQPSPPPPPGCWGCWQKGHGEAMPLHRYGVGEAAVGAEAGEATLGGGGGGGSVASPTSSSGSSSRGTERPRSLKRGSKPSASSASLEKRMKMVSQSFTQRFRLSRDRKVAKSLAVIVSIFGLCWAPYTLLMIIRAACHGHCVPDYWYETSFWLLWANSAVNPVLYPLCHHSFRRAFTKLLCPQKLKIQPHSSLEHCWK
# [2] = Ratio of drug uptake in Wistar rat brain to plasma at 3 mg/kg, po by LC-MS/MS analysis; type: ADME, organism-based; settings: brain and plasma, read-out: BPR
# Method in brief: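 Fasted male Wistar rats were dosed orally with water for injection as the vehicle. Total brain and plasma concentrations were measured at 1 h after dosing and expressed as a ratio.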
# [3] = Tmax in Wistar rat at 3 mg/kg, po or 1 mg/kg, iv by LC-MS/MS analysis; type: ADME, organism-based; settings: in vivo
# Method in brief: (§1)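 Fasted male Wistar rats were dosed orally and intravenously, with water for injection as the vehicle for both routes, at dosing volumes of 10 mL/kg p.o. and 2 mL/kg i.v.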
# [4] = AUC (0 to 24 hrs) in Wistar rat at 1 mg/kg, iv by LC-MS/MS analysis; type: ADME, organism-based; parameters: time < 24 hr, dose 1 mg/kg, route intravenous; settings: in vivo; for AUC(0-t) at 24 h: Wistar; for AUC: 24 h
# Method in brief: (§2)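 Fasted male Wistar rats; compound in water for injection, given i.v. (2 mL/kg) or p.o. (10 mL/kg). Plasma exposure measured as AUC0-24hr.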
# [5] = AUC (0 to 24 hrs) in Wistar rat at 3 mg/kg, po by LC-MS/MS analysis; type: ADME, organism-based; parameters: dose 3 mg/kg, time < 24 hr, route oral; settings: in vivo; method in brief: as §2
# [6] = Volume of distribution at steady state in Wistar rat at 3 mg/kg, po or 1 mg/kg, iv by LC-MS/MS analysis; type: ADME, organism-based; settings: in vivo; for Vd: Wistar, read-out: Vdss; method in brief: as §1
# [7] = Oral bioavailability in Wistar rat at 3 mg/kg by LC-MS/MS analysis; type: ADME, organism-based; settings: in vivo; method in brief: as §1
# [8] = Partition coefficient, log P of the compound; type: physicochemical; settings: octanol/water
# [9] = Dissociation constant, pKa1 of the compound by potentiometric titration assay; type: physicochemical
# [10] = Half life in Wistar rat at 1 mg/kg, iv by LC-MS/MS analysis; type: ADME, organism-based; settings: in vivo
# Method in brief: (§3)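 Fasted male Wistar rats dosed i.v. in water for injection at 2 mL/kg. Clearance and half-life derived from the i.v. plasma profile.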
# [11] = Dissociation constant, pKa2 of the compound by potentiometric titration assay; type: physicochemical
# [12] = Lipophilicity, log D of the compound at pH 7.4; type: physicochemical; settings: buffer
# [13] = Clearance in Wistar rat at 1 mg/kg, iv by LC-MS/MS analysis; type: ADME, organism-based; settings: in vivo; method in brief: as §3
smiles,measurement,setting,value
O=C(CN1CCOCC1)Nc1ccc(OC2CCN(C3CCC3)CC2)cc1C(F)(F)F,Ki,[1],75.8 nM
O=C(CN1CCC(F)(F)CC1)Nc1ccc(OC2CCN(C3CCC3)CC2)cc1,Ki,[1],23.6 nM
Cc1cc(OC2CCN(C3CCC3)CC2)ccc1NC(=O)CN1CCOCC1,Ki,[1],22.1 nM
CN(C(=O)CN1CCOCC1)c1ccc(OC2CCN(C3CCC3)CC2)cc1,Ki,[1],4.89 nM
CC(=O)N1CCN(CC(=O)Nc2ccc(OC3CCN(C4CCC4)CC3)cc2)CC1,Ki,[1],5.39 nM
O=C(CN1CCOCC1)Nc1cccc(OC2CCN(C3CCC3)CC2)c1,Ki,[1],212 nM
O=C(CN1CCCCC1)Nc1ccc(OC2CCN(C3CCCC3)CC2)cc1,Ki,[1],4.1 nM
CCN(C(=O)CN1CCOCC1)c1ccc(OC2CCN(C3CCC3)CC2)cc1,Ki,[1],10.8 nM
O=C(CN1CCOCC1)Nc1ccc(OC2CCN(C3CCC3)CC2)cc1F,Ki,[1],14.9 nM
O=C(NCCN1CCCC1)c1ccc(OC2CCN(C3CCC3)CC2)cc1,Ki,[1],2.9 nM
O=C(CN1CCCC1)Nc1ccc(OC2CCN(C3CCCC3)CC2)cc1,Ki,[1],3.8 nM
O=C(CN1CCOCC1)Nc1ccc(OC2CCN(C3CCCC3)CC2)cc1,Ki,[1],29.9 nM
Cc1cc(OC2CCN(C3CCC3)CC2)ccc1NC(=O)CN1CCCCC1,Ki,[1],3.3 nM
O=C1c2ccc(OC3CCN(C4CCC4)CC3)cc2CCN1C1CCN(C2CCC2)CC1,Kp,[2],0.41
same,Tmax,[3],6 h
same,AUC(0-t) at 24 h,[4],1740 ng·h/mL
same,AUC(0-t) at 24 h,[5],1430 ng·h/mL
same,Vdss,[6],13 L/kg
O=C(CN1CCOCC1)Nc1ccccc1OC1CCN(C2CCC2)CC1,Ki,[1],> 10000 nM
C[C@@H]1CCCN1CC(=O)Nc1ccc(CN2CCOCC2)cc1,Ki,[1],915 nM
O=C(CN1CCOCC1)Nc1ccc(CN2CCCC2)cc1,Ki,[1],114 nM
O=C(CN1CCOC(CO)C1)Nc1ccc(OC2CCN(C3CCC3)CC2)cc1 (stereo not drawn),Ki,[1],4.05 nM
O=C(CN1CCS(=O)(=O)CC1)Nc1ccc(OC2CCN(C3CCC3)CC2)cc1,Ki,[1],9.17 nM
O=C(Cc1cccnc1)Nc1ccc(OC2CCN(C3CCC3)CC2)cc1,Ki,[1],15.8 nM
O=C(NCCN1CCCCC1)c1ccc(OC2CCN(C3CCC3)CC2)cc1,Ki,[1],3.2 nM
Cc1cc(OC2CCN(C3CCC3)CC2)ccc1NC(=O)CN1CCCC1.Cl.Cl,Kp,[2],1.2
same,Tmax,[3],2.17 h
same,AUC,[4],3345 ng·h/mL
same,Ki,[1],1.9 nM
same,AUC(0-t) at 24 h,[5],1350 ng·h/mL
same,bioavailability,[7],20%
same,Vd,[6],27 L/kg
Cl.Cl.O=C(CN1CCCC1CO)Nc1ccc(OC2CCN(C3CCC3)CC2)cc1 (stereo not drawn),Tmax,[3],0.58 h
same,logP,[8],2.1
same,AUC(0-t) at 24 h,[4],212 ng·h/mL
same,Ki,[1],1.2 nM
same,pKa,[9],8.9
same,half-life,[10],113 min
same,AUC(0-t) at 24 h,[5],63 ng·h/mL
same,pKa,[11],6.4
same,logD,[12],0.6
same,clearance,[13],67 mL/min/kg
same,bioavailability,[7],10%
same,Vd,[6],9 L/kg
CCOC(=O)N1CCN(CC(=O)Nc2ccc(OC3CCN(C4CCC4)CC3)cc2)CC1,Ki,[1],1.07 nM
O=C(CN1CCOCC1)Nc1ccc(OC2CCNCC2)cc1,Ki,[1],> 10000 nM
C[C@@H]1CCCN1Cc1ccc(NC(=O)CN2CCOCC2)cc1,Ki,[1],3570 nM
O=C(CN1CCCC1)Nc1ccc(OC2CCN(C3CCC3)CC2)cc1C(F)(F)F,Ki,[1],26.9 nM
C[C@@H]1CCCN1CC(=O)Nc1ccc(OC2CCN(C3CCC3)CC2)cc1,Ki,[1],2.6 nM
CC(C)N1CCCN(CC(=O)Nc2ccc(OC3CCN(C4CCC4)CC3)cc2)CC1,Ki,[1],0.96 nM
Cl.Cl.O=C(CN1CCCC1)Nc1ccc(OC2CCN(C3CCC3)CC2)cc1,Tmax,[3],3.33 h
same,logP,[8],3.2
same,AUC(0-t) at 24 h,[4],757 ng·h/mL
same,Ki,[1],1.1 nM
same,pKa,[9],9.1
same,AUC(0-t) at 24 h,[5],556 ng·h/mL
same,pKa,[11],7.4
same,logD,[12],1.2
same,clearance,[13],13.6 mL/min/kg
same,bioavailability,[7],17%
same,Vd,[6],34.8 L/kg
O=C(CN1CCOCC1)Nc1ccc(N2CCN(C3CCC3)CC2)cc1,Ki,[1],532 nM
CC(C)N1CCC(Oc2ccc(C(=O)NCCN3CCCCC3)cc2)CC1,Ki,[1],9.5 nM
CCN(CC)CC(=O)Nc1ccc(OC2CCN(C3CCC3)CC2)cc1,Ki,[1],11.7 nM
O=C(CN1CCCCC1)Nc1ccc(OC2CCN(C3CCC3)CC2)cc1C(F)(F)F,Ki,[1],14.8 nM
O=C(CN1CCOCC1)Nc1ccc(OC2CCN(C3CCC3)CC2)c(F)c1,Ki,[1],62 nM
CC(C)N1CCC(Oc2ccc(NC(=O)CN3CCCCC3)cc2)CC1,logP,[8],3.4
same,Ki,[1],3.8 nM
same,pKa,[9],9.4
same,pKa,[11],7.2
same,logD,[12],1.6
O=C(CN1CCC(F)CC1)Nc1ccc(OC2CCN(C3CCC3)CC2)cc1,Ki,[1],11 nM
O=C(NCCN1CCCC1)c1ccc(OC2CCN(C3CCCC3)CC2)cc1,Tmax,[3],3.33 h
same,AUC(0-t) at 24 h,[4],174 ng·h/mL
same,Ki,[1],2.4 nM
same,AUC(0-t) at 24 h,[5],205 ng·h/mL
same,clearance,[13],156 mL/min/kg
same,bioavailability,[7],48%
same,Vd,[6],135 L/kg
CC(C)N1CCC(Oc2ccc(C(=O)NCCN3CCCC3)cc2)CC1,Ki,[1],10.4 nM
Cl.Cl.O=C(CN1CCCCC1)Nc1ccc(OC2CCN(C3CCC3)CC2)cc1,Kp,[2],36.6
same,Tmax,[3],3.33 h
same,logP,[8],3.7
same,AUC,[4],1855 ng·h/mL
same,Ki,[1],4.8 nM
same,pKa,[9],9.2
same,AUC(0-t) at 24 h,[5],1390 ng·h/mL
same,pKa,[11],7.5
same,logD,[12],1.3
same,bioavailability,[7],37%
same,Vd,[6],20 L/kg
C[C@@H]1CCCN1CCc1ccc(NC(=O)CN2CCOCC2)cc1,Ki,[1],108 nM
C[C@@H]1CCCN1CC(=O)Nc1ccc(N2CCOCC2)cc1,Ki,[1],1460 nM
O=C(CN1CCCCCC1)Nc1ccc(OC2CCN(C3CCC3)CC2)cc1,logP,[8],4.3
same,Ki,[1],2.6 nM
same,pKa,[9],9.2
same,pKa,[11],7.6
same,logD,[12],1.7
O=C(CN1CCC(O)CC1)Nc1ccc(OC2CCN(C3CCC3)CC2)cc1,Ki,[1],6.4 nM
O=C(CN1CCCN(C2CCC2)CC1)Nc1ccc(OC2CCN(C3CCC3)CC2)cc1,Ki,[1],1.61 nM
COc1cc(OC2CCN(C3CCC3)CC2)ccc1NC(=O)CN1CCOCC1,Ki,[1],90.8 nM
Cc1cc(OC2CCN(C3CCC3)CC2)ccc1NC(=O)CN1CCC[C@H]1C,Ki,[1],2.4 nM
CN(C)CC(=O)Nc1ccc(OC2CCN(C3CCC3)CC2)cc1,Ki,[1],6 nM
